High-throughput results as filed in PubChem BioAssay.
Sampled rows, rich in hits. Any-hit rate of the full collection: about 6.1%.
RAM network inh: inhibitors of the yeast RAM network, primary screen, dse1pr::URA3 reporter, 5-FOA selection | S. cerevisiae dse1pr::URA3 reporter, 5-FOA growth OD615, 2 d; analog-sensitive cbk1-as2 kinase mutant strain | inhibition, % at 50 µM | 190,000 compounds, 1.8% hits | AID 868, 2007;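 active means inhibition above a set limit, 3 SD over mean compound inhibition, cut at about 8.4% in these data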;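 further: 0% = DMSO-only wells with no growth and 100% = 10 µM 1-NA-PP1 full growth; inhibition rescues growth on 5-FOA so higher OD means more RAM inhibition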
BB579 growth dn: growth inhibitors of yeast BB579 in restrictive medium, primary screen, yeast lifespan-shortening project, S. cerevisiae. OD615, 48 h. inhibition, % at 10 µM. 140,000 compounds, 0.51% hits. AID 804, 2007;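 active means inhibition above a set limit, 3 SD over the mean compound inhibition, cut at about 44% in these data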
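Test system: S. cerevisiae DeaD strain BB579 yeast; Medium: restrictive CSMM-D medium; Compound: one dose, 10 µM compound with 0.25% DMSO; Incubation: 4 h cell preincubation, 48 h compound exposure, 30 °C humidified; Signal: OD at 615 nm; Benchmarks: amphotericin B at 10 µg/mL as positive control.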
WT yeast gro inh: growth inhibition of WT strain, primary screen, mitochondrial fusion inhibitor project, WT and mutant strains, chemical genetic. mitochondrial fusion phenotypic screen. inhibition, % at 10 µM. 190,000 compounds, 2.1% hits; in the data active means inhibition above about 58%; tested in S. cerevisiae
DAT uptake mod: changed hDAT dopamine uptake under cocaine IC80, either direction, primary screen, cocaine antagonist project, cell-based, LLC-PK1 hDAT, [14C]-dopamine uptake, MLSMR; LLC-PK1 hDAT cells, [14C]-dopamine uptake with cocaine IC80; actives deviate in either direction; Sodium-dependent dopamine transporter (Homo sapiens), Q01959; 110,000 compounds, 1.3% hits; B-score at 10 µM;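 active means Z score or B-score, a plate-position-corrected score, falls beyond the plate's 99.7% confidence bounds, in either direction; inactive means both scores lie inside the 99.7% bounds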;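 further: scored against the spread of the other compound wells on the same plate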
Target sequence (Q01959 whole entry, looked up): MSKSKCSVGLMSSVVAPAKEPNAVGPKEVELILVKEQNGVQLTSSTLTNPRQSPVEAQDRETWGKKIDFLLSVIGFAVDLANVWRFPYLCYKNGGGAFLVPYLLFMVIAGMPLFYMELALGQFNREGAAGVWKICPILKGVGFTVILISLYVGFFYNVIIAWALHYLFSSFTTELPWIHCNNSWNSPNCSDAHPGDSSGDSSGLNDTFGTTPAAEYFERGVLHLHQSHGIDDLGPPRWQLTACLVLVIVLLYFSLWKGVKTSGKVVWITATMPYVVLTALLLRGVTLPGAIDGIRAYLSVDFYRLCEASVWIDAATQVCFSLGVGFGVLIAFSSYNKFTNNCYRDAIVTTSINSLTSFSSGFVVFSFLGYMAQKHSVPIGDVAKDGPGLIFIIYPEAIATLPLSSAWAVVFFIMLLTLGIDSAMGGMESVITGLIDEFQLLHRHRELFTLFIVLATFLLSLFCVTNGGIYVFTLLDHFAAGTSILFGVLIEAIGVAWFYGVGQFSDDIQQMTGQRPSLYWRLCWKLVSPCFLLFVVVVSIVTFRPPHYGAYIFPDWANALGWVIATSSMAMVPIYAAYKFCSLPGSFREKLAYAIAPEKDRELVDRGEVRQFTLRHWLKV
Measles CPE: compounds protecting cells from measles virus cytopathic effect, primary screen, measles RdRp inhibitor project, single point, MLSMR library, absorbance. Measles virus-infected cells, CPE protection. protection (pct of control), % at 4 µM. 140,000 compounds, 1.5% hits; in the data active means protection mostly above about 24%, no sharp cut-off; inactive means mostly below about 26%
Yeast life ext: compounds extending yeast replicative lifespan, primary screen, S. cerevisiae, OD615 | 130,000 compounds, 0.68% hits | inhibition of the nicotinamide effect, % at 10 µM | S. cerevisiae growth with nicotinamide; deaD strain in restrictive glucose medium | AID 775, 2007;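 active means inhibition above a set limit, placed 3 SD over the median of all compounds, cut at about 26% in these data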;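 further: 0% = nicotinamide-treated wells and 100% = cells grown without nicotinamide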
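Material: Modified budding yeast, DeaD strain | Medium: Restrictive glucose medium | Probe or stimulus: 1.5 mM nicotinamide | Dosing: Single dose 10 µM compound, 0.25% DMSO | Times: 48 h at 30 °C | Technique: OD615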
Starred values were filed as active, the others as inactive; · = no result given; ! = a repeat was not active.

SMILES | RAM network inh | BB579 growth dn | WT yeast gro inh | DAT uptake mod | Measles CPE | Yeast life ext
CC1Cc2ccccc2N1C(=O)c1nn(C)cc1Br (stereo unspecified) | 0 | -40 | -6 | · | 6 | 2
COc1ccc(C(=O)NC2c3ccccc3-c3ccccc32)cc1 | 4 | -46 | 1 | · | 5 | 0
C/C(=N\Nc1ccc(Cl)c(Cl)c1)c1ccc(-n2ccnc2)cc1 | -1 | 95* | 69* | · | 7 | -10
Nc1sc2c([n+]1CCCS(=O)(=O)[O-])CCCC2 | 2 | · | -3 | · | · | ·
CCOC(=O)C1CCCN(CC(=O)Nc2c(C(=O)OC)[nH]c3ccc(Cl)cc23)C1 (stereo unspecified) | -1 | -28 | -7 | 2.9* | 3 | -15
O=C(COc1ccc(S(=O)(=O)N2CCc3ccccc32)cc1Cl)NCc1ccccn1 | 0 | -2 | 11 | 2.2* | 19 | -1
CS(=O)(=O)N1CC(C(=O)O)Oc2ccc(CC(=O)O)cc21 (stereo unspecified) | 4 | · | 12 | · | · | ·
CC1CCC2C(=O)N(c3cccc(OS(=O)(=O)c4ccccc4)c3)C(=O)C2C1 (stereo unspecified) | 9.4* | -7 | 5 | · | 27 | 0
CP(C)(=O)CCP(=O)(c1ccccc1)c1ccccc1 | 0 | -23 | 7 | · | · | 3
COc1ccc([N+](=O)[O-])cc1NC(=O)CCNC(=O)Cn1ccc2ccccc2c1=O | 4 | · | -6 | · | · | ·
CCC(=O)Nc1ccccc1C(=O)OCC(=O)c1ccccc1 | 0 | -11 | -17 | 0.04 | 8 | -19
CO/N=C(/CS(=O)(=O)c1ccc(C)cc1)c1ccc(OC)cc1 | -1 | 7 | 48 | -0.73 | 3 | -13
CCOc1cc(S(=O)(=O)NCCc2ccccc2C)c(OCC)cc1-n1cnnn1 | 4 | -52 | -6 | 0.74 | 23 | -6
C#CCNC(=O)C1=C[C@@H](C2CC2)[C@H](CCCO)[C@@H](OCC)O1 | 1 | · | 6 | -0.16 | · | ·
COc1cc(-c2nnc(-c3ccncc3)o2)ccc1OCc1ccccc1 | 3 | -47 | 7 | 0.056 | 91* | -17
O=C(Nc1ccccc1N1CCCCC1)c1ccc(-c2cccc(Cl)c2)o1 | 9.5* | -24 | -26 | · | 1 | 0
Cc1cc(/C=C2/NC(=O)N(Cc3ccccc3F)C2=O)c(C)n1-c1ccccn1 | 4 | -52 | 0 | · | 4 | 6
OCCOCCNc1ncnc2nc[nH]c12 | 0 | -4 | 17 | -0.92 | 17 | -4
COC(=O)COc1cccc(NC(=O)c2cccc(C)c2)c1 | 0 | · | 7 | · | · | ·
COc1ccc(NC(=O)c2csc(Cc3ccc(Cl)cc3)n2)cc1 | 11* | · | 59* | · | · | ·
CN(Cc1ccccc1)Cc1nc2scc(-c3ccccc3)c2c(=O)[nH]1 | 1 | · | 14 | · | · | ·
CCCCCCCOC(=O)C[N+](C)(C)CCOC1CC2CCC1(C)C2(C)C (stereo unspecified) | -3 | 100* | 78* | · | 12 | -12
COCCCNC(=O)CS(=O)(=O)Cc1nc(-c2cccc(OC)c2)oc1C | 1 | -55 | 75* | -0.61 | 3 | 1
Cc1csc(NC(=O)c2c(O)c3c(n(CC(C)C)c2=O)CCCC3)n1 | 2 | -40 | 63* | 0.52 | 2 | -2
CC(C)Cn1c(N)c(C(=O)NCC2CCCO2)c2nc3ccccc3nc21 (stereo unspecified) | 0 | -37 | 60* | 0.85 | 3 | -27
SMILES | RAM network inh | BB579 growth dn | WT yeast gro inh | DAT uptake mod | Measles CPE | Yeast life ext
CSc1ccccc1C(=O)C1CCCN(C(=O)CCN2CCCO2)C1 (stereo unspecified) | 1 | · | 2 | · | · | ·
Cc1ccc2nc(-c3cccnc3)cc(C(=O)N3CCN(c4ccc([N+](=O)[O-])cc4)CC3)c2c1 | 1 | · | 2 | · | · | ·
O=C(Oc1ccccc1[N+](=O)[O-])c1cccnc1 | 3 | 19 | -13 | · | 29* | -12
Cc1ccc2c(c1)c(N=O)c(O)n2Cc1ccc(Cl)cc1 | 4 | · | 74* | · | · | ·
Cc1ccc(Nc2ccc(C(N)=O)cc2[N+](=O)[O-])cc1C | 4 | -36 | 9 | · | 8 | -3
CCc1ccccc1NC(=S)N(Cc1ccco1)C(C)c1cccs1 (stereo unspecified) | 1 | · | 76* | · | · | ·
CCOc1ccc(-c2nc(CN(Cc3ccccc3)C[C@@H]3CCC(=O)N3)c(C)o2)cc1 | 0 | · | 43 | · | · | ·
CCOC(=O)c1cnc(SC)nc1Sc1cc(Cl)ccc1Cl | 5 | -4 | 71* | -1.2 | 14 | -7
CN1CCN(c2ccccc2NC(=O)c2ccc(-c3ccc(Cl)cc3Cl)o2)CC1 | 3 | -10 | 71 | -0.6 | 6 | -22
O=C(N/N=C/c1sc2ccccc2c1O)c1cccc2ccccc12 | 3 | 91* | 8 | · | 3 | -4
Cc1nnc(SCC(=O)Nc2cc(-c3cc(C)c(C)cc3C)nn2-c2ccccc2)s1 | 3 | -14 | 63* | · | 16 | -4
FC(F)Oc1ccc(NC(=S)NCc2ccccc2)cc1 | 0 | 5 | 0 | · | · | -7
CCCCCCCC#Cc1ccccc1/C=N/S(=O)c1ccc(C)cc1 (stereo unspecified) | -1 | -38 | 5 | · | 4 | 36*
COc1ccc(OCCNS(=O)(=O)c2ccc3oc4ccccc4c3c2)cc1 | 4 | -35 | 10 | -0.66 | 19 | -8
CCC(=O)N1CCc2cc(S(=O)(=O)N3CCc4ccccc4C3)ccc21 | 4 | -12 | -19 | -1.7 | 28* | -6
Cc1ccc(OC(C)C(=O)Nc2ccc(S(=O)(=O)Nc3cc(C)on3)cc2)cc1 (stereo unspecified) | 2 | -24 | -11 | -0.72 | 4 | -4
CC(C)c1[nH]nc2c1C(c1cccnc1)C(C#N)=C(N)O2 (stereo unspecified) | 0 | -49 | -50 | 1.6 | 44* | -6
CCc1nnc(NC(=O)CSc2nnc3c4ccccc4n(C)c3n2)s1 | 2 | -39 | 20 | 0.61 | 10 | 2
CC1CCCCN1S(=O)(=O)c1ccc(C(=O)Nc2ccccc2-c2nc3ccccc3[nH]2)cc1 (stereo unspecified) | 3 | -37 | -6 | · | 1 | 2
COc1ccc2[nH]c3c(N4CC(C)OC(C)C4)ncnc3c2c1 (stereo unspecified) | 3 | -27 | 47 | 1.8 | 16 | -21
NC(=O)c1cccc(-c2cc(Nc3ccc(OC(F)(F)F)cc3)ncn2)c1 | · | · | · | -0.41 | · | ·
O=C(OCc1ccc([N+](=O)[O-])cc1)C1CCN(S(=O)(=O)c2ccccc2)CC1 | 9.1* | -28 | 10 | · | 2 | 0
CCOc1ncccc1C(=O)Nc1cccc(-c2nnc3n2CCCCC3)c1 | -1 | · | -10 | · | · | ·
O=C(CN1CCN(S(=O)(=O)c2cc(Cl)ccc2Cl)CC1)Nc1ccc2c(c1)OCCO2 | 1 | -42 | -13 | 1.8*! | 42* | -12
O=C(CCl)NC(=O)NC12CC3CC(CC(C3)C1)C2 | 1 | 15 | -21 | · | 7 | 35*
